# ChEMBL document CHEMBL5614435
# Calls of active or inactive are those of the source. No cut-off for these calls is given here. Bridge positions count the residues as written; N and C are the ends. Peptide text beside a SMILES is read from it.
# Tests used:
# Format in all cases: functional
# [1] = tested on: INS-1E; test: Induction of insulin secretion in rat INS-1E cells assessed as median fold increase at 20 nM pretreated with glucose for 30 mins followed by KRBH washout for 30 mins and subsequent glucose and compound addition for another 30 mins by ELISA
# [2] = target: Amyloid-beta precursor protein (Homo sapiens) (UniProt P05067); test: Amyloid aggregation property at high concentration over 3 days by thioflavin-T fluorescence assay; conditions: time 3.0 day
# Chain of Amyloid-beta precursor protein (Homo sapiens) (P05067 whole entry, the tested form may be a part): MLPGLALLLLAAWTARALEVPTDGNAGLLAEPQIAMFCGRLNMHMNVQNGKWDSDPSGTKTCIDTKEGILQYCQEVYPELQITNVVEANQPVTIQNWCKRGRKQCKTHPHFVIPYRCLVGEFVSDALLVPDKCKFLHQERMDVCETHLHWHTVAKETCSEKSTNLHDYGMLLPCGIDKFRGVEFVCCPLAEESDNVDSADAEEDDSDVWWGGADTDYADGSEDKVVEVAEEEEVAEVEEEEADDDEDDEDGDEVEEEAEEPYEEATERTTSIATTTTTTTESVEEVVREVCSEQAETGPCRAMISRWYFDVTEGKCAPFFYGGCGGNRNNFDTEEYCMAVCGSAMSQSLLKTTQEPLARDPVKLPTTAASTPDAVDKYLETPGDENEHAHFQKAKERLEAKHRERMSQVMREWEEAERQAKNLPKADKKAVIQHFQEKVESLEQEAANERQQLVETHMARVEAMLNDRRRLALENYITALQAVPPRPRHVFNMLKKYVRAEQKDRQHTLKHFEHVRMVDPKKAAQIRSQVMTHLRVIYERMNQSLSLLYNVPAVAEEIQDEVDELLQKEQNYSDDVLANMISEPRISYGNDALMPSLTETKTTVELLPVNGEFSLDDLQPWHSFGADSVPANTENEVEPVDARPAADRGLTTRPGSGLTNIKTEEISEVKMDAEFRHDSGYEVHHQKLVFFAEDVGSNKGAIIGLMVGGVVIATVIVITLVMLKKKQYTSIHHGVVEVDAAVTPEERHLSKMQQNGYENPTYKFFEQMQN
# How it was run: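 Peptide was dissolved in water at pH 4.2–4.5 or 7.2–7.4, filtered and centrifuged to leave monomers. ThT and NaCl were added to give 1 or 5 mg/mL peptide final. Plates were sealed and read at 37 °C with orbital shaking for 3 days (ex 445 nm/em 490 nm, bottom read). Triplicates, with peptide-free ThT background subtracted; mean and SD were reported.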
# [3] = target: Amyloid-beta precursor protein (Homo sapiens) (UniProt P05067); test: Amyloid aggregation property at high concentration by atomic force microscopy analysis
# How it was run: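 AFM in dynamic mode on 10 μL aliquots taken at the endpoint of the agitated aggregation samples: ThT samples (37 °C, pH ~4.5 or ~7.4) after 3 days and CD samples (200–300 μM, 150 mM NaCl) after 2 weeks.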
# [4] = target: Amyloid-beta precursor protein (Homo sapiens) (UniProt P05067); test: Amyloid aggregation property at high concentration by CD spectroscopy
# How it was run: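 Far-UV CD (185–260 nm, spectra truncated at 195 nm) in a 1.0 mm cuvette. Samples were 200–300 μM peptide with 150 mM NaCl at pH 4.5 or 7.4, kept at 37 °C and shaken at 500 rpm between acquisitions. Each spectrum is the average of 3 scans at 50 nm/min, solvent-subtracted, Savitzky–Golay smoothed, and expressed as mean residue molar ellipticity.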
Compound,Activity [1],Activity [2],Activity [3],Activity [4]
CC[C@H](C)[C@@H]1NC(=O)[C@H](Cc2ccc(O)cc2)NC(=O)[C@H](CC(C)C)NC(=O)[C@H](CCCNC(=N)N)NC(=O)[C@H](C(C)C)NC(=O)[C@@H](NC(=O)[C@H](CCC(=O)O)NC(=O)[C@H](CCC(=O)O)NC(=O)[C@H](CCC(=O)O)NC(=O)[C@H](CCSC)NC(=O)[C@H](CCC(N)=O)NC(=O)[C@H](CCCCN)NC(=O)[C@H](CO)NC(=O)[C@H](CC(C)C)NC(=O)[C@H](CC(=O)O)NC(=O)[C@H](CO)NC(=O)[C@@H](NC(=O)[C@H](Cc2ccccc2)NC(=O)[C@@H](NC(=O)CNC(=O)[C@H](CCC(=O)O)NC(=O)CNC(=O)[C@@H](N)Cc2cnc[nH]2)[C@@H](C)O)[C@@H](C)O)CSSC[C@@H](C(=O)O)NC(=O)[C@@H]2CCCN2C(=O)[C@@H]2CCCN2C(=O)[C@@H]2CCCN2C(=O)[C@H](CCCNC(=N)N)NC(=O)CNC(=O)[C@H](CO)NC(=O)[C@H](CO)NC(=O)[C@@H]2CCCN2C(=O)CNC(=O)CNC(=O)[C@H](CC(=O)O)NC(=O)[C@H](CCCCN)NC(=O)[C@H](CC(C)C)NC(=O)[C@H](Cc2c[nH]c3ccccc23)NC(=O)[C@H](CCC(N)=O)NC1=O (H-HGEGTFTSDLSKQMEEECVRLYIQWLKDGGPSSGRPPPC-OH; disulfide 18-39),inactive,–,–,–
CC[C@H](C)[C@H](NC(=O)[C@H](Cc1ccc(O)cc1)NC(=O)[C@H](CC(C)C)NC(=O)[C@H](CCCNC(=N)N)NC(=O)[C@@H](NC(=O)[C@H](C)NC(=O)[C@H](CCC(=O)O)NC(=O)[C@H](CCC(=O)O)NC(=O)[C@H](CCC(=O)O)NC(=O)[C@H](CCSC)NC(=O)[C@H](CCC(N)=O)NC(=O)[C@H](CCCCN)NC(=O)[C@H](CO)NC(=O)[C@H](CC(C)C)NC(=O)[C@H](CC(=O)O)NC(=O)[C@H](CO)NC(=O)[C@@H](NC(=O)[C@H](Cc1ccccc1)NC(=O)[C@@H](NC(=O)CNC(=O)[C@H](CCC(=O)O)NC(=O)CNC(=O)[C@@H](N)Cc1cnc[nH]1)[C@@H](C)O)[C@@H](C)O)C(C)C)C(=O)N[C@@H](CCC(N)=O)C(=O)N[C@@H](Cc1c[nH]c2ccccc12)C(=O)N[C@@H](CC(C)C)C(=O)N[C@@H](CCCCN)C(=O)N[C@@H](CC(=O)O)C(=O)NCC(=O)NCC(=O)N1CCC[C@H]1C(=O)N[C@@H](CO)C(=O)N[C@@H](CO)C(=O)NCC(=O)N[C@@H](CCCNC(=N)N)C(=O)N1CCC[C@H]1C(=O)N1CCC[C@H]1C(=O)N1CCC[C@H]1C(=O)N[C@@H](CO)C(=O)O,–,Active,Active,Active
